Calls of active or inactive are those of the source. No cut-off for these calls is given here.
Columns and labels:
[1] = test system: Mus musculus; assay: Reno-protective activity in STZ-induced Kunming mouse model of diabetes assessed as urinary total protein excretion at 160 mg/kg, po administered daily via gavage for 8 weeks and measured at week 6 relative to control; assay type: functional; conditions: time 6 weeks
[2] = test system: Mus musculus; assay: Antioxidant activity in STZ-induced diabetic Kunming mouse assessed as increase in GSH level in kidney at 80 mg/kg, po administered QD via gavage for 4 weeks and measured at 6 hrs post-final drug dose by microplate reader analysis; assay type: functional
[3] = Inhibition of polyol pathway in STZ-induced Kunming mouse model of diabetes assessed as decrease in sorbitol level in kidney cortex at 80 mg/kg, po administered QD via gavage for 4 weeks and measured at 6 hrs post-final drug dose by fluorospectrophotometric analysis; assay type: functional; conditions: 672 h
[4] = target: Aldo-keto reductase family 1 member A1 (Rattus norvegicus, UniProt P51635); assay: Inhibition of Wistar rat kidney ALR1 assessed as reduction in NADPH oxidation using sodium D-glucuronate and NADPH as substrate preincubated for 10 mins followed by substrate addition and measured for 4 mins by spectrophotometric analysis; assay type: tissue-based
Aldo-keto reductase family 1 member A1, sequence (P51635 whole entry, looked up): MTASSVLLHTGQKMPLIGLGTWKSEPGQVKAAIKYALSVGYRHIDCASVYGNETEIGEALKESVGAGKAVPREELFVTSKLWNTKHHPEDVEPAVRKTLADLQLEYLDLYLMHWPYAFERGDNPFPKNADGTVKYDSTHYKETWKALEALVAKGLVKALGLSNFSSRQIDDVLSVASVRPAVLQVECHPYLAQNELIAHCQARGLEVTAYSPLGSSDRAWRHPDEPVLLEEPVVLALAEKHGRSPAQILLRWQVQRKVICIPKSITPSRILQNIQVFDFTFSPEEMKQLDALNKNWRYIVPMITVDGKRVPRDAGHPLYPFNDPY

[5] = test system: Mus musculus; assay: Antioxidant activity in STZ-induced diabetic Kunming mouse assessed as reduction in liver MDA level at 160 mg/kg, po administered daily via gavage for 8 weeks and measured at 6 hrs post-final drug dose relative to STZ-treated group; assay type: functional; conditions: 1344 h
[6] = test system: Mus musculus; assay: Reno-protective activity in STZ-induced Kunming mouse model of diabetes assessed as reduction in albumin to creatinine ratio at 160 mg/kg, po administered daily via gavage for 8 weeks; assay type: functional; conditions: 1344 h
[7] = test system: Mus musculus; assay: Reno-protective activity in STZ-induced Kunming mouse model of diabetes assessed as urinary total protein excretion at 160 mg/kg, po administered daily via gavage for 8 weeks and measured at week 4 relative to control; assay type: functional; conditions: time 4 weeks
[8] = Antioxidant activity assessed as DPPH radical scavenging activity at 10 uM after 30 mins by spectrophotometric analysis; assay type: functional
How it was run: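 DPPH in methanol (1 mL, 0.025 mg/mL) plus methanol 1.9 mL and compound in methanol, final 100, 50 and 10 µM; absorbance at 517 nm. Scavenging % = 1 − (A_sample − A_blank)/A_control, where the blank is compound without DPPH. Trolox reference.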

[9] = test system: Mus musculus; assay: Antioxidant activity in STZ-induced diabetic Kunming mouse assessed as rise in liver MDA level at 160 mg/kg, po administered daily via gavage for 8 weeks and measured at 6 hrs post-final drug dose relative to normal group; assay type: functional
[10] = test system: Mus musculus; assay: Antidiabetic activity in STZ-induced Kunming mouse model of diabetes assessed as reduction in blood glucose level at 160 mg/kg, po administered daily via gavage for 8 weeks and measured at week 6; assay type: functional; conditions: 1008 h, time 6 weeks
[11] = test system: Mus musculus; assay: Antioxidant activity in STZ-induced diabetic Kunming mouse assessed as rise in liver MDA level at 80 mg/kg, po administered QD via gavage for 4 weeks and measured at 6 hrs post-final drug dose relative to normal group; assay type: functional
[12] = test system: Mus musculus; assay: Antidiabetic activity in STZ-induced Kunming mouse model of diabetes assessed as reduction in blood glucose level at 80 to 160 mg/kg, po administered daily via gavage for 8 weeks and measured at 2 to 5 hrs post-last drug dose; assay type: functional, organism-based; conditions: dose 80-160 mg/kg
[13] = test system: Mus musculus; assay: Reno-protective activity in STZ-induced Kunming mouse model of diabetes assessed as urinary total protein excretion at 80 mg/kg, po administered daily via gavage for 8 weeks and measured at week 6 relative to control; assay type: functional; conditions: time 6 weeks
[14] = test system: Mus musculus; assay: Antidiabetic activity in STZ-induced Kunming mouse model of diabetes assessed as reduction in blood glucose level at 160 mg/kg, po administered daily via gavage for 8 weeks and measured at week 4; assay type: functional; conditions: 672 h, time 4 weeks
[15] = test system: Mus musculus; assay: Reno-protective activity in STZ-induced Kunming mouse model of diabetes assessed as reduction in kidney lesions and appearance of normal structure at 80 to 160 mg/kg, po administered daily via gavage for 8 weeks by H and E staining based histological analysis; assay type: functional, organism-based; conditions: dose 80-160 mg/kg
[16] = test system: Mus musculus; assay: Antioxidant activity in STZ-induced diabetic Kunming mouse assessed as increase in SOD level in kidney at 80 mg/kg, po administered daily via gavage for 8 weeks and measured at 6 hrs post-final drug dose; assay type: functional
[17] = test system: Mus musculus; assay: Antioxidant activity in STZ-induced diabetic Kunming mouse assessed as reduction in liver MDA level at 80 mg/kg, po administered daily via gavage for 8 weeks and measured at 6 hrs post-final drug dose relative to STZ-treated group; assay type: functional; conditions: 1344 h
[18] = test system: Mus musculus; assay: Antioxidant activity in STZ-induced diabetic Kunming mouse assessed as increase in GSH level in kidney at 80 mg/kg, po administered daily via gavage for 8 weeks and measured at 6 hrs post-final drug dose by microplate reader analysis; assay type: functional
[19] = test system: Mus musculus; assay: Antidiabetic activity in STZ-induced Kunming mouse model of diabetes assessed as reduction in blood glucose level at 80 mg/kg, po administered QD via gavage for 4 weeks and measured at week 2 to 4; assay type: functional, organism-based; conditions: time 2-4 weeks
[20] = test system: Mus musculus; assay: Reno-protective activity in STZ-induced Kunming mouse model of diabetes assessed as reduction in albumin to creatinine ratio at 80 mg/kg, po administered QD via gavage for 4 weeks; assay type: functional; conditions: 672 h

In the case of `COc1cc(/C=C/c2cccc3c2oc(=O)n3CC(=O)O)ccc1O`, the Activity [1] is reported as 36%, the Activity [2] is reported as 150% and the inhibition in vivo at 80 mg/kg [3] is reported as 24%. It also gave an IC50 [4] of 4.9 µM, an inhibition in vivo at 160 mg/kg [5] of 45% and an inhibition in vivo at 160 mg/kg [6] of 79%. For the same compound, the Activity [7] was 93%, the Activity [8] was 22.7% and the Activity [9] was 39%. The inhibition in vivo at 160 mg/kg [10] was 19%, the Activity [11] was 15% and the Activity [12] was “Active”. For the same compound, the Activity [13] was 50%, the inhibition in vivo at 160 mg/kg [14] was 23% and the Activity [15] was “Active”. For the same compound, the Activity [16] was 177%, the inhibition in vivo at 80 mg/kg [17] was 67% and the Activity [18] was 170%. For the same compound, the Activity [19] was “Active” and the inhibition in vivo at 80 mg/kg [20] was 57%.

— ChEMBL document CHEMBL4732211, “Multifunctional agents based on benzoxazolone as promising therapeutic drugs for diabetic nephropathy” (Eur J Med Chem, 2021)
